Experimental data as given in ChEMBL document CHEMBL4699389, “Design and synthesis of a bivalent probe targeting the putative mu opioid receptor and chemokine receptor CXCR4 heterodimer” (RSC Med Chem, 2020).
Activity calls are given as the source filed them. The calls are words filed in the database; no cut-off is given here.

Legend:
Mu-type opioid receptor [1] = biological target: T1, Mu-type opioid receptor (Mus musculus, UniProt P42866); assay: Displacement of [3H]-NLX from mouse MOR expressed in CHO cells incubated for 1.5 hrs by radioligand binding assay; type: cell-based
T1 sequence (P42866 whole entry): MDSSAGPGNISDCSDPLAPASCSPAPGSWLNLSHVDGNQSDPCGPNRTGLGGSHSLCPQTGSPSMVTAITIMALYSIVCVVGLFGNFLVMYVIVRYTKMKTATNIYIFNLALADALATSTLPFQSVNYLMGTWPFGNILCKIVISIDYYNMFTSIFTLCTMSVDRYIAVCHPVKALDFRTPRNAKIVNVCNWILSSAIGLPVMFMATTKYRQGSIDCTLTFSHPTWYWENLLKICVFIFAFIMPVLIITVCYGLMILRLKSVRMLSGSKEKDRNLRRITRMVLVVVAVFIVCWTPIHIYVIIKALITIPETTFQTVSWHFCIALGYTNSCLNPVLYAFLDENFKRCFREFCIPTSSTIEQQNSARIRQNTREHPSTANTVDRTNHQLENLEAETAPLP

[2] = biological target: T2, C-X-C chemokine receptor type 4 (Homo sapiens, UniProt P61073); assay: Binding affinity to CXCR4 (unknown origin) expressed in CHO cells incubated for 40 mins by immunofluorescence assay; type: cell-based
T2 sequence (P61073 whole entry): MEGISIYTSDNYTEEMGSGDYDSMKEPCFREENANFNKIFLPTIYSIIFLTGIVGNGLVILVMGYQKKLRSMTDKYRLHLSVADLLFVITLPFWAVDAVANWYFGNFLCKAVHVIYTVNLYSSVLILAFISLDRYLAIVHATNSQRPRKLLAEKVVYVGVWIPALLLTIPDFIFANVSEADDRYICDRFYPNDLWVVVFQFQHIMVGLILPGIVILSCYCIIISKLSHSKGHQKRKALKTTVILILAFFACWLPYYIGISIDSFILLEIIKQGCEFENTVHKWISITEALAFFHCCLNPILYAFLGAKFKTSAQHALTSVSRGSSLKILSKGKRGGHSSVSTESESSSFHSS
Outline: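 Trypsinized CHO-CXCR4 cells (5×10⁵ per well) in FACS buffer (0.5% BSA, 0.05% azide in PBS). Incubated 40 min on ice with mouse anti-human CD184 (1:2000) plus graded compound concentrations, then with anti-mouse IgG-FITC (1:1000) for 30 min on ice. IC50 from at least three independent experiments.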

[3] = biological target: Mu-type opioid receptor (Mus musculus) (UniProt P42866); assay: Agonist activity at mouse MOR expressed in CHO cells assessed as increase in calcium influx incubated for 15 mins by Fluo-4AM dye based fluorescence assay; type: functional, cell-based
Chain of Mu-type opioid receptor (Mus musculus) (P42866 whole entry): as the sequence (P42866 whole entry) above
Outline: (§1)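 Cells transiently transfected with Gqi5 (Lipofectamine 2000), plated at […] per well and grown to confluence. At 48 h post-transfection, loaded with fluo-4 AM plus probenecid in HBSS-HEPES-Ca-Mg buffer for 45 min. Ligands tested alone at 0.3 nM to 3 μM. Ca²⁺ followed as RFU for 90 s on FlexStation3. Triplicate doses, at least 4 repeats.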

[4] = biological target: T2, C-X-C chemokine receptor type 4; assay: Agonist activity at […] (unknown origin) expressed in HOS cells assessed as increase in calcium influx incubated for 15 mins by Fluo-4AM dye based fluorescence assay; type: functional, cell-based; outline: as §1
Mu-type opioid receptor [5] = biological target: T1, Mu-type opioid receptor; assay: Antagonist activity at mouse MOR expressed in CHO cells assessed as decrease in DAMGO-induced calcium influx incubated for 15 mins followed by DAMGO stimulation and measured after 90 sec by Fluo-4AM dye based fluorescence assay; type: functional, cell-based
Outline: (§2)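 Gqi5-transfected cells, 48 h post-transfection, loaded with fluo-4 AM/probenecid for 45 min. Pre-incubated 15 min with compound at varying concentrations, then agonist added: SDF-1 for CXCR4-HOS, DAMGO for MOR-CHO. RFU read for 90 s on FlexStation3. IC50 from peak values by non-linear regression. Triplicate doses, at least 4 repeats.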

[6] = biological target: T2, C-X-C chemokine receptor type 4; assay: Antagonist activity at CXCR4 (unknown origin) expressed in HOS cells assessed as decrease in SDF1-induced calcium influx incubated for 15 mins followed by SDF1 stimulation and measured after 90 sec by Fluo-4AM dye based fluorescence assay; type: functional, cell-based; outline: as §2

SMILES	Ki (Mu-type opioid receptor [1])	IC50 [2]	Activity [3]	Activity [4]	IC50 (Mu-type opioid receptor [5])	IC50 [6]
CC1(C)CN2C(CS/C(=N\[C@H]3CC[C@H](CNC(=O)COCC(=O)NCCCCCCNC(=O)COCC(=O)N[C@@H]4CC[C@@]5(O)[C@H]6Cc7ccc(O)c8c7[C@@]5(CCN6CC5CC5)[C@H]4O8)CC3)NC3CCCCC3)=CSC2=N1	25.4 nM	17200 nM	inactive	inactive	61.9 nM	3300 nM
CNC(=O)COCC(=O)NCCCCCCNC(=O)COCC(=O)N[C@@H]1CC[C@@]2(O)[C@H]3Cc4ccc(O)c5c4[C@@]2(CCN3CC2CC2)[C@H]1O5	2 nM		inactive	inactive	133 nM	
CNC(=O)COCC(=O)NCCCCCCNC(=O)COCC(=O)NC[C@H]1CC[C@H](/N=C(/NC2CCCCC2)SCC2=CSC3=NC(C)(C)CN23)CC1		74000 nM		inactive		78300 nM
